Laboratory results: ChEMBL document CHEMBL1649574, “Prevalence and characterization of heterogeneous vancomycin-intermediate Staphylococcus aureus isolates from 14 cities in China” (2009)
Converted amounts (≈) assume the structure as drawn.

Tests used:
Format in all cases: functional
Staphylococcus aureus [1] = assay: Antimicrobial activity against SCCmec type III vancomycin-intermediate Staphylococcus aureus isolate 11b091 by agar dilution method
Outline: (§1)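 Agar-dilution MICs were measured on a subset of 200 blood MRSA isolates from China. Agents: oxacillin, rifampin, gentamicin, levofloxacin, erythromycin, vancomycin, teicoplanin, tigecycline, ceftobiprole and linezolid. Phenotype came from the PAP-AUC ratio of each isolate to S. aureus Mu3 (VSSA <0.9; hVISA 0.9 to 1.3; VISA ≥1.3), read on BHI agar with 0 to 8.0 mg/liter vancomycin after 48 h at 35°C.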

Staphylococcus aureus [2] = assay: Antimicrobial activity against SCCmec type III vancomycin-intermediate Staphylococcus aureus isolate xa07029 by agar dilution method; outline: as §1
Staphylococcus aureus [3] = assay: Antimicrobial activity against SCCmec type III vancomycin-intermediate Staphylococcus aureus isolate bd4768 by agar dilution method; outline: as §1
Staphylococcus aureus [4] = assay: Antimicrobial activity against SCCmec type IV vancomycin-intermediate Staphylococcus aureus isolate 06b41 by agar dilution method; outline: as §1
Staphylococcus aureus [5] = assay: Antimicrobial activity against SCCmec type III vancomycin-intermediate Staphylococcus aureus isolate gs07022 by agar dilution method; outline: as §1
Staphylococcus aureus [6] = assay: Antimicrobial activity against SCCmec type III vancomycin-intermediate Staphylococcus aureus isolate 5zjsau3 by agar dilution method; outline: as §1
Staphylococcus aureus [7] = assay: Antimicrobial activity against SCCmec type III vancomycin-intermediate Staphylococcus aureus isolate zj07028 by agar dilution method; outline: as §1
Staphylococcus aureus [8] = assay: Antimicrobial activity against SCCmec type III vancomycin-intermediate Staphylococcus aureus isolate b4k6307 by agar dilution method; outline: as §1
Staphylococcus aureus [9] = assay: Antimicrobial activity against SCCmec type II vancomycin-intermediate Staphylococcus aureus isolate b2k4781 by agar dilution method; outline: as §1
Staphylococcus aureus [10] = assay: Antimicrobial activity against SCCmec type III vancomycin-intermediate Staphylococcus aureus isolate b6k1642 by agar dilution method; outline: as §1
Staphylococcus aureus [11] = assay: Antimicrobial activity against SCCmec type II vancomycin-intermediate Staphylococcus aureus isolate 07b63 by agar dilution method; outline: as §1
Staphylococcus aureus [12] = assay: Antimicrobial activity against SCCmec type III vancomycin-intermediate Staphylococcus aureus isolate 15b52 by agar dilution method; outline: as §1
Staphylococcus aureus [13] = assay: Antimicrobial activity against SCCmec type III vancomycin-intermediate Staphylococcus aureus isolate gz07030 by agar dilution method; outline: as §1
Staphylococcus aureus [14] = assay: Antimicrobial activity against SCCmec type III vancomycin-intermediate Staphylococcus aureus isolate b5k3529 by agar dilution method; outline: as §1
Staphylococcus aureus [15] = assay: Antimicrobial activity against SCCmec type III vancomycin-intermediate Staphylococcus aureus isolate b5k3578 by agar dilution method; outline: as §1
Staphylococcus aureus [16] = assay: Antimicrobial activity against SCCmec type II vancomycin-intermediate Staphylococcus aureus isolate 6zjsau7 by agar dilution method; outline: as §1
Staphylococcus aureus [17] = assay: Antimicrobial activity against SCCmec type III vancomycin-intermediate Staphylococcus aureus isolate b3k5923 by agar dilution method; outline: as §1
Staphylococcus aureus [18] = assay: Antimicrobial activity against SCCmec type II vancomycin-intermediate Staphylococcus aureus isolate 4sy32 by agar dilution method; outline: as §1
Staphylococcus aureus [19] = assay: Antimicrobial activity against SCCmec type III vancomycin-intermediate Staphylococcus aureus isolate gz06051 by agar dilution method; outline: as §1
Staphylococcus aureus [20] = assay: Antimicrobial activity against SCCmec type II vancomycin-intermediate Staphylococcus aureus isolate sh06024 by agar dilution method; outline: as §1
Staphylococcus aureus [21] = assay: Antimicrobial activity against SCCmec type III vancomycin-intermediate Staphylococcus aureus isolate gz06040 by agar dilution method; outline: as §1
Staphylococcus aureus [22] = assay: Antimicrobial activity against SCCmec type II vancomycin-intermediate Staphylococcus aureus isolate 4sy39 by agar dilution method; outline: as §1
Staphylococcus aureus [23] = assay: Antimicrobial activity against SCCmec type III vancomycin-intermediate Staphylococcus aureus isolate b2k3421 by agar dilution method; outline: as §1
Staphylococcus aureus [24] = assay: Antimicrobial activity against SCCmec type III vancomycin-intermediate Staphylococcus aureus isolate sh07043 by agar dilution method; outline: as §1
Staphylococcus aureus [25] = assay: Antimicrobial activity against SCCmec type III vancomycin-intermediate Staphylococcus aureus isolate b3k2345 by agar dilution method; outline: as §1
Staphylococcus aureus [26] = assay: Antimicrobial activity against SCCmec type III vancomycin-intermediate Staphylococcus aureus isolate b6k7974 by agar dilution method; outline: as §1
Staphylococcus aureus [27] = assay: Antimicrobial activity against SCCmec type III vancomycin-intermediate Staphylococcus aureus isolate 13b16 by agar dilution method; outline: as §1

Structure (SMILES) | MIC (Staphylococcus aureus [1]) [µg/mL] | MIC (Staphylococcus aureus [2]) [µg/mL] | MIC (Staphylococcus aureus [3]) [µg/mL] | MIC (Staphylococcus aureus [4]) [µg/mL] | MIC (Staphylococcus aureus [5]) [µg/mL] | MIC (Staphylococcus aureus [6]) [µg/mL] | MIC (Staphylococcus aureus [7]) [µg/mL] | MIC (Staphylococcus aureus [8]) [µg/mL] | MIC (Staphylococcus aureus [9]) [µg/mL] | MIC (Staphylococcus aureus [10]) [µg/mL] | MIC (Staphylococcus aureus [11]) [µg/mL] | MIC (Staphylococcus aureus [12]) [µg/mL] | MIC (Staphylococcus aureus [13]) [µg/mL] | MIC (Staphylococcus aureus [14]) [µg/mL] | MIC (Staphylococcus aureus [15]) [µg/mL] | MIC (Staphylococcus aureus [16]) [µg/mL] | MIC (Staphylococcus aureus [17]) [µg/mL] | MIC (Staphylococcus aureus [18]) [µg/mL] | MIC (Staphylococcus aureus [19]) [µg/mL] | MIC (Staphylococcus aureus [20]) [µg/mL] | other results
C[C@H]1COc2c(N3CCN(C)CC3)c(F)cc3c(=O)c(C(=O)O)cn1c23.C[C@H]1COc2c(N3CCN(C)CC3)c(F)cc3c(=O)c(C(=O)O)cn1c23.O [LEVOFLOXACIN] | 32 | 8 | 32 | 0.25 | 32 | 16 | 8 | 4 | 32 | 16 | 8 | 4 | 64 | 16 | 16 | 32 | 32 | 8 | 64 | 8 | MIC (Staphylococcus aureus [21]): 64 µg/mL; MIC (Staphylococcus aureus [22]): 16 µg/mL; MIC (Staphylococcus aureus [23]): 16 µg/mL; MIC (Staphylococcus aureus [24]): 32 µg/mL; MIC (Staphylococcus aureus [25]): 16 µg/mL; MIC (Staphylococcus aureus [26]): 64 µg/mL; MIC (Staphylococcus aureus [27]): 32 µg/mL
CO[C@H]1/C=C/O[C@@]2(C)Oc3c(C)c(O)c4c(O)c(c(/C=N/N5CCN(C)CC5)c(O)c4c3C2=O)NC(=O)/C(C)=C\C=C\[C@H](C)[C@H](O)[C@@H](C)[C@@H](O)[C@@H](C)[C@H](OC(C)=O)[C@@H]1C [RIFAMPIN] | 0.008 (≈ 0.00972 µM) | > 256 | 256 (≈ 311 µM) | 0.016 (≈ 0.0194 µM) | 0.008 (≈ 0.00972 µM) | 0.008 (≈ 0.00972 µM) | ≤ 0.002 | 256 (≈ 311 µM) | 0.008 (≈ 0.00972 µM) | 16 (≈ 19.4 µM) | 0.008 (≈ 0.00972 µM) | 0.016 (≈ 0.0194 µM) | 0.004 (≈ 0.00486 µM) | 0.5 (≈ 0.608 µM) | 0.5 (≈ 0.608 µM) | 0.008 (≈ 0.00972 µM) | 256 (≈ 311 µM) | 0.008 (≈ 0.00972 µM) | > 256 | > 256 | MIC (Staphylococcus aureus [21]): 0.008 µg/mL (≈ 0.00972 µM); MIC (Staphylococcus aureus [22]): 0.008 µg/mL (≈ 0.00972 µM); MIC (Staphylococcus aureus [23]): 0.008 µg/mL (≈ 0.00972 µM); MIC (Staphylococcus aureus [24]): 0.016 µg/mL (≈ 0.0194 µM); MIC (Staphylococcus aureus [25]): 0.008 µg/mL (≈ 0.00972 µM); MIC (Staphylococcus aureus [26]): 256 µg/mL (≈ 311 µM); MIC (Staphylococcus aureus [27]): 0.008 µg/mL (≈ 0.00972 µM)
CC[C@H]1OC(=O)[C@H](C)[C@@H](O[C@H]2C[C@@](C)(OC)[C@@H](O)[C@H](C)O2)[C@H](C)[C@@H](O[C@@H]2O[C@H](C)C[C@H](N(C)C)[C@H]2O)[C@](C)(O)C[C@@H](C)C(=O)[C@H](C)[C@@H](O)[C@]1(C)O [ERYTHROMYCIN] | > 256 | > 256 | > 256 | 128 (≈ 174 µM) | > 256 | > 256 | > 256 | > 256 | > 256 | > 256 | > 256 | 256 (≈ 349 µM) | > 256 | > 256 | 2 (≈ 2.73 µM) | > 256 | > 256 | 1 (≈ 1.36 µM) | 0.25 (≈ 0.341 µM) | > 256 | MIC (Staphylococcus aureus [21]): > 256 µg/mL; MIC (Staphylococcus aureus [22]): 256 µg/mL (≈ 349 µM); MIC (Staphylococcus aureus [23]): > 256 µg/mL; MIC (Staphylococcus aureus [24]): > 256 µg/mL; MIC (Staphylococcus aureus [25]): > 256 µg/mL; MIC (Staphylococcus aureus [26]): > 256 µg/mL; MIC (Staphylococcus aureus [27]): > 256 µg/mL
CC[C@H]1OC(=O)[C@H](C)[C@@H](O[C@H]2C[C@@](C)(OC)[C@@H](O)[C@H](C)O2)[C@H](C)[C@@H](O[C@@H]2O[C@H](C)C[C@H](N(C)C)[C@H]2O)[C@](C)(OC)C[C@@H](C)C(=O)[C@H](C)[C@@H](O)[C@]1(C)O [CLARITHROMYCIN] | > 64 | 32 (≈ 42.8 µM) | 64 (≈ 85.6 µM) | 1 (≈ 1.34 µM) | 64 (≈ 85.6 µM) | 32 (≈ 42.8 µM) | 32 (≈ 42.8 µM) | 16 (≈ 21.4 µM) | 64 (≈ 85.6 µM) | 64 (≈ 85.6 µM) | 64 (≈ 85.6 µM) | 16 (≈ 21.4 µM) | 64 (≈ 85.6 µM) | 64 (≈ 85.6 µM) | 32 (≈ 42.8 µM) | > 64 | 64 (≈ 85.6 µM) | 32 (≈ 42.8 µM) | 64 (≈ 85.6 µM) | 32 (≈ 42.8 µM) | MIC (Staphylococcus aureus [21]): 32 µg/mL (≈ 42.8 µM); MIC (Staphylococcus aureus [22]): 32 µg/mL (≈ 42.8 µM); MIC (Staphylococcus aureus [23]): 64 µg/mL (≈ 85.6 µM); MIC (Staphylococcus aureus [24]): > 64 µg/mL; MIC (Staphylococcus aureus [25]): 64 µg/mL (≈ 85.6 µM); MIC (Staphylococcus aureus [26]): 64 µg/mL (≈ 85.6 µM); MIC (Staphylococcus aureus [27]): 16 µg/mL (≈ 21.4 µM)
